Assay results published in ChEMBL document CHEMBL1155274, “Synthesis of some novel pyrazolo[3,4-b]pyridine and pyrazolo[3,4-d]pyrimidine derivatives bearing 5,6-diphenyl-1,2,4-triazine moiety as potential antimicrobial agents” (Eur J Med Chem, 2009).
≈ marks a conversion by molar mass, not a printed value.

How the values were obtained:
Staphylococcus aureus [1] = assay: Antimicrobial activity against Staphylococcus aureus MTCCB 737 at 100 ug/mL after 16 to 20 hrs by disk diffusion method; assay type: functional; details: read-out: IZ
How it was run: (§1)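 Nutrient agar disc diffusion against bacterial strains, compounds in DMSO at a single test concentration. DMSO blank; tetracycline as reference drug. Plates incubated 16–20 h at 37 °C, and the inhibition zone was measured.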

[2] = system: Staphylococcus epidermidis; assay: Antimicrobial activity against Staphylococcus epidermidis MTCCB 1824 at 100 ug/mL after 16 to 20 hrs by disk diffusion method; assay type: functional; details: read-out: IZ; how it was run: as §1
Escherichia coli [3] = assay: Antimicrobial activity against Escherichia coli MTCCB 1652 at 100 ug/mL after 16 to 20 hrs by disk diffusion method; assay type: functional; details: read-out: IZ; how it was run: as §1
Aspergillus niger [4] = assay: Antimicrobial activity against Aspergillus niger at 100 ug/mL after 3 to 4 days by disk diffusion method; details: read-out: IZ
Alternaria alternata [5] = assay: Antimicrobial activity against Alternaria alternata at 100 ug/mL after 3 to 4 days by disk diffusion method; details: read-out: IZ
Aspergillus fumigatus [6] = assay: Antimicrobial activity against Aspergillus fumigatus at 100 ug/mL after 3 to 4 days by disk diffusion method; details: read-out: IZ
Staphylococcus aureus [7] = assay: Antimicrobial activity against Staphylococcus aureus MTCCB 737 after 24 hrs by serial dilution method; assay type: functional; details: MTCCB 737, 24 h
How it was run: (§2)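 Tube serial dilution in nutrient broth at compound levels of 6.25, 12.5, 25, 50 and 100. Each tube received standardized microbial suspension (10^7 cells/mL) and was incubated 24 h at 37 °C. MIC was the lowest concentration preventing growth, i.e. maintaining or reducing inoculum viability.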

Escherichia coli [8] = assay: Antimicrobial activity against Escherichia coli MTCCB 1652 after 24 hrs by serial dilution method; assay type: functional; details: MTCCB 1652, 24 h; how it was run: as §2
Aspergillus niger [9] = assay: Antimicrobial activity against Aspergillus niger after 24 hrs by serial dilution method; assay type: functional; how it was run: as §2
Alternaria alternata [10] = assay: Antimicrobial activity against Alternaria alternata after 24 hrs by serial dilution method; assay type: functional; how it was run: as §2
Artemia salina = assay: Toxicity against Artemia salina assessed as number of the nauplii died after 24 hrs; assay type: organism-based; details: in vivo
How it was run: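 Artemia salina eggs were hatched in sea salt water (38 g/L) at 37 °C for 48 h with constant oxygen to give nauplii. Stocks were 10 mg per 2 mL DMSO, and five dilutions were run in triplicate with about 10 nauplii per vial. A DMSO-only vial served as control.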

Aspergillus niger [11] = assay: Antimicrobial activity against Aspergillus niger at 30 ug/mL after 3 to 4 days by disk diffusion method; details: read-out: IZ
Alternaria alternata [12] = assay: Antimicrobial activity against Alternaria alternata at 30 ug/mL after 3 to 4 days by disk diffusion method; details: read-out: IZ
Aspergillus fumigatus [13] = assay: Antimicrobial activity against Aspergillus fumigatus at 30 ug/mL after 3 to 4 days by disk diffusion method; details: read-out: IZ
Staphylococcus aureus [14] = assay: Antimicrobial activity against Staphylococcus aureus MTCCB 737 at 30 ug/mL after 16 to 20 hrs by disk diffusion method; assay type: functional; details: read-out: IZ
How it was run: (§3)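 Nutrient agar disc diffusion against S. aureus MTCCB 737, S. epidermidis MTCCB 1824 and E. coli MTCCB 1652. Tetracycline served as the standard drug, and DMSO served as the blank. The inhibition zone was measured after 16–20 h at 37 °C.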

[15] = system: Staphylococcus epidermidis; assay: Antimicrobial activity against Staphylococcus epidermidis MTCCB 1824 at 30 ug/mL after 16 to 20 hrs by disk diffusion method; assay type: functional; details: read-out: IZ; how it was run: as §3
Escherichia coli [16] = assay: Antimicrobial activity against Escherichia coli MTCCB 1652 at 30 ug/mL after 16 to 20 hrs by disk diffusion method; assay type: functional; details: read-out: IZ; how it was run: as §3

| Molecule | zone of inhibition at 100 µg/mL (Staphylococcus aureus [1]) [mm] | zone of inhibition at 100 µg/mL [2] [mm] | zone of inhibition at 100 µg/mL (Escherichia coli [3]) [mm] | zone of inhibition at 100 µg/mL (Aspergillus niger [4]) [mm] | zone of inhibition at 100 µg/mL (Alternaria alternata [5]) [mm] | zone of inhibition at 100 µg/mL (Aspergillus fumigatus [6]) [mm] | MIC (Staphylococcus aureus [7]) [µg/mL] | MIC (Escherichia coli [8]) [µg/mL] | MIC (Aspergillus niger [9]) [µg/mL] | MIC (Alternaria alternata [10]) [µg/mL] | LC50 (Artemia salina) [ppm] | zone of inhibition at 30 µg/mL (Aspergillus niger [11]) [mm] | zone of inhibition at 30 µg/mL (Alternaria alternata [12]) [mm] | zone of inhibition at 30 µg/mL (Aspergillus fumigatus [13]) [mm] | zone of inhibition at 30 µg/mL (Staphylococcus aureus [14]) [mm] | zone of inhibition at 30 µg/mL [15] [mm] | zone of inhibition at 30 µg/mL (Escherichia coli [16]) [mm] |
| --- | --- | --- | --- | --- | --- | --- | --- | --- | --- | --- | --- | --- | --- | --- | --- | --- | --- |
| CSc1nn(-c2nnc(-c3ccccc3)c(-c3ccccc3)n2)c2nc(C)c3c(=O)[nH]cnc3c12 | 17 | 17 | 10 | 10 | 12 | 11 |  |  |  |  |  |  |  |  |  |  |  |
| Nc1nc(=S)[nH]c2nn(-c3nnc(-c4ccccc4)c(-c4ccccc4)n3)c(N)c12 | 9 | 11 | 13 | 7 | 2 | 11 |  |  |  |  |  |  |  |  |  |  |  |
| CSC(Nc1c(C#N)c(SC)nn1-c1nnc(-c2ccccc2)c(-c2ccccc2)n1)=C(C#N)C#N | 17 | 21 | 11 | 6 | 8 | 9 |  |  |  |  |  |  |  |  |  |  |  |
| CSc1nn(-c2nnc(-c3ccccc3)c(-c3ccccc3)n2)c(N)c1C#N | 12 | 7 | 3 | 6 | 0 | 8 |  |  |  |  |  |  |  |  |  |  |  |
| CSc1nn(-c2nnc(-c3ccccc3)c(-c3ccccc3)n2)c2nc(C)c(C#N)c(N)c12 | 19 | 16 | 12 | 7 | 5 | 6 |  |  |  |  |  |  |  |  |  |  |  |
| Cc1nc2c(c(=O)[nH]1)c1nnc(C)c(=O)n1n2-c1nnc(-c2ccccc2)c(-c2ccccc2)n1 | 28 | 26 | 29 | 15 | 16 | 19 | 25 (≈ 53.9 µM) | 12.5 (≈ 27 µM) | 25 (≈ 53.9 µM) | 50 (≈ 108 µM) | 6.49 |  |  |  |  |  |  |
| N#Cc1c(N)nn2c(N)c3c(nc12)n(-c1nnc(-c2ccccc2)c(-c2ccccc2)n1)n1c(=O)c2ccccc2nc31 | 26 | 23 | 20 | 19 | 19 | 21 | 50 (≈ 88.9 µM) | > 100 | > 100 | 50 (≈ 88.9 µM) | 1.39 |  |  |  |  |  |  |
| CC(=O)c1c(-c2ccccc2)nc2c3c(nn2-c2nnc(-c4ccccc4)c(-c4ccccc4)n2)N(c2ccccc2)C(C)=Nc13 | 18 | 13 | 10 | 7 | 9 | 3 |  |  |  |  |  |  |  |  |  |  |  |
| CSc1nn(-c2nnc(-c3ccccc3)c(-c3ccccc3)n2)c2nc(-c3ccccc3)c3c(C)c(C#N)c(N)nc3c12 | 25 | 22 | 19 | 11 | 9 | 16 | 50 (≈ 86.6 µM) | 25 (≈ 43.3 µM) | > 100 | > 100 | 0.58 |  |  |  |  |  |  |
| CSc1nn(-c2nnc(-c3ccccc3)c(-c3ccccc3)n2)c2nc(C)[nH]c(=O)c12 | 14 | 11 | 5 | 9 | 10 | 12 |  |  |  |  |  |  |  |  |  |  |  |
| CSc1nn(-c2nnc(-c3ccccc3)c(-c3ccccc3)n2)c2nc3c(C#N)c(N)nn3c(N)c12 | 24 | 22 | 17 | 18 | 16 | 22 | 50 (≈ 102 µM) | > 100 | 25 (≈ 50.9 µM) | 25 (≈ 50.9 µM) | 2.31 |  |  |  |  |  |  |
| Cc1nc2c(c(=O)[nH]1)c1nnc(-c3ccccc3)n1n2-c1nnc(-c2ccccc2)c(-c2ccccc2)n1 | 27 | 27 | 26 | 12 | 8 | 17 | 50 (≈ 100 µM) | 25 (≈ 50.2 µM) | 50 (≈ 100 µM) | 50 (≈ 100 µM) | 3.54 |  |  |  |  |  |  |
| Cc1nc2c(c(NN)nn2-c2nnc(-c3ccccc3)c(-c3ccccc3)n2)c(=O)[nH]1 | 18 | 10 | 8 | 11 | 13 | 10 |  |  |  |  |  |  |  |  |  |  |  |
| CSc1nn(-c2nnc(-c3ccccc3)c(-c3ccccc3)n2)c2nc(-c3ccccc3)c(C(C)=O)c(N)c12 | 16 | 18 | 13 | 4 | 5 | 10 |  |  |  |  |  |  |  |  |  |  |  |
| S=c1nc2c3c(n(-c4nnc(-c5ccccc5)c(-c5ccccc5)n4)nc3[nH]1)N=C(c1ccccc1)N2 | 16 | 13 | 9 | 11 | 5 | 9 |  |  |  |  |  |  |  |  |  |  |  |
| O=C(O)c1cc(O)c(O)c(O)c1 [GALLIC ACID] |  |  |  |  |  |  |  |  |  |  | 4.53 |  |  |  |  |  |  |
| CC(=O)N1CCN(c2ccc(OCC3COC(Cn4ccnc4)(c4ccc(Cl)cc4Cl)O3)cc2)CC1 (configuration not stated) [KETOCONAZOLE] |  |  |  |  |  |  |  |  | 6.25 (≈ 11.8 µM) | 6.25 (≈ 11.8 µM) |  | 20 | 21 | 18 |  |  |  |
| CN(C)[C@@H]1C(O)=C(C(N)=O)C(=O)[C@@]2(O)C(O)=C3C(=O)c4c(O)cccc4[C@@](C)(O)[C@H]3C[C@@H]12 [TETRACYCLINE] |  |  |  |  |  |  | 6.25 (≈ 14.1 µM) | 12.5 (≈ 28.1 µM) |  |  |  |  |  |  | 30 | 25 | 28 |
| BLEOMYCIN |  |  |  |  |  |  |  |  |  |  | 0.41 |  |  |  |  |  |  |
